The test system of the data set is MS2 coat protein. In words: apparent Kd, MS2 coat protein; higher = weaker binding; RNA-MaP array; FMN 200 µM where present. Put shortly:
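Designs on Illumina sequencing-chip clusters, transcribed by stalled E. coli RNA polymerase, were exposed to SNAP-549-labelled MS2 coat protein in doubling steps from 0.7 or 1.5 nM up to 3 µM, without and then with constant ligand. The buffer held 100 mM Tris-HCl pH 7.5, 80 mM KCl, 4 mM MgCl2, BSA, DTT, yeast tRNA and Tween-20. Apparent Kd values are medians of filtered per-cluster binding-curve fits to green signal normalised to red-channel RNA signal and control-cluster median Fmax.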

Setting [1] is: designed as: ON switch for flavin mononucleotide, no ligand.
[2] abbreviates: ligand present: flavin mononucleotide, designed as: ON switch for flavin mononucleotide.
Where [3] appears, read: designed as: OFF switch for flavin mononucleotide, no ligand.
Setting [4] is: ligand present: flavin mononucleotide, designed as: OFF switch for flavin mononucleotide.

As a reminder, the apparent Kd is the concentration giving half-maximal binding under the conditions of the assay.

With “CCGAUGUGGGUACAGGAUAUGUGGGCCUCCACAUGAGGAUCACCCAUGUCGGAGGCAAAGCGGCUACAGAAGGGUGCGAGCUCGA”, the “apparent Kd” value reads like this: under setting [1], 11 nM; under setting [2], 12.9 nM.
Take “CCACGACCGGAGAAGGCAGUUUGUGGGCCUGUUCCUGUCGGAUACAUGAGGAUCACCCAUGUACCUGAGGAUAUCUGGUCGUAG”: the “apparent Kd” value is, setting by setting: under setting [3], 4.99 nM; under setting [4], 5.57 nM.
“AAGAUGCGGAUAGGAUAUGGAGAGAAAGAAAGACCAGAAGGAUUGGUCAUAUAACAUGAGGAUCACCCAUGUAUAUGUUGUGAA”: the “apparent Kd” value under setting [3] was determined as 19.9 nM and the “apparent Kd” value under setting [4] came to 16.6 nM.
As to “GACGUGUGAGGAUAUCCGAUGCCGGUCCGGAAGGUUCGGGUGGAGAAGGCACAUGAGGAUCACCCAUGUGUAAG”, the “apparent Kd” value is 18 nM under setting [3] and 26.5 nM under setting [4].
Take “AAUUCACAUGAGGAUCACCCAUGUCAGGAUAUGGUUUCGCGGGUUUCGGUGCGUGAGGCCAGAAGGGACAGCUA”: the “apparent Kd” value under setting [3] came to 53.3 nM and the “apparent Kd” value under setting [4] was found to be 72.4 nM.
For “GGUCUAGGCGAAGGAUAUCCGUCGCGAGAUACUGGAGAAGGUCGCCUUGAUACAUGAGGAUCACCCAUGUGGCGGGUGAACCAA”, the “apparent Kd” value by setting is: under setting [3], 98.5 nM; under setting [4], 19.3 nM.
With “GUAGCAUACCGAGGAUAUUCAUACCGGAAACGGACAUGAGGAUCACCCAUGUGGCUAAUGCCUUGGGAGAAGGCGGAAUGCUAC”, the “apparent Kd” value runs as follows: under setting [1], 568 nM; under setting [2], 21.7 nM.
“UGGUACUAGGGAGGAUAUGGGAAGAUACAUGAGGAUCACCCAUGUUUAAGAAUGCCUAGAGGCAACUAGAAGGCCCUAGUACCU”: the “apparent Kd” value was 393 nM under setting [1] and 19.1 nM under setting [2].
On to “GCACGAGACUAAGGAUAUGGAGUAUCUACAUUAAACAUGAGGAUCACCCAUGUAGGGAGUAUGAUUCAGAAGGUAGAGACGUGC”, for which the “apparent Kd” value is, setting by setting: under setting [1], 157 nM; under setting [2], 37.3 nM.
Turning to “AUCAUGUAAGGAUAUCUUACAUGUAUCGAAAGAUACAGUUAAGAGAAGGUACAUGAGGAUCACCCAUGUAUAAC”, the “apparent Kd” value was 29 nM under setting [3] and 45.5 nM under setting [4].
For “AGUCUGCGAGGAUAUACAUGAGGAUCACCCAUGUGCGAGAUACUAGUGAGGUCGAUUGGUAGAAGGCGCGGACA”, the “apparent Kd” value under setting [3] was determined as 111 nM and the “apparent Kd” value under setting [4] came out at 66.1 nM.
Turning to “ACAAAACAUGUAGGAUAUCGAUUGCGUCGCGAUCGAGAAGGACAAGAGGGUCACCCUUGUACAUGAGGAUCACCCAUGUCAUGU”, the “apparent Kd” value is, setting by setting: under setting [3], 202 nM; under setting [4], 149 nM.
In the same order, the values of “GGGAAGUAAGGAUAUGCUGCUCGUCACUUGCGUGAUGAGUAGCAGAAGGUACAUGAGGAUCACCCAUGUAAAAA” are 30.2 nM and 28.6 nM.
As to “CAGCGAUAGCUGAAUGGUACAUCCGAGGAUAUUCAUAAACAACAUGAGGAUCACCCAUGUAAUUGGGAGAAGGCGGAUGUACCU”, the “apparent Kd” value under setting [1] amounted to 23.1 nM and the “apparent Kd” value under setting [2] worked out at 5.97 nM.
Take “AAAACAUGAGGAUCACCCAUGUAAAGAUCGGUUGAUGAAAGUGAGGAUAUACAAAAUUUUAUGGAGUAGAAGGCACUGGGUACA”: the “apparent Kd” value runs as follows: under setting [1], 44.6 nM; under setting [2], 40.9 nM.
Turning to “AAUGAUUCAGGAUAUACAUGAGGAUCACCCAUGUUGGUGUCCCUCCCAAAGUUGCAGUGUAGAAGGGAGUCCCG”, the “apparent Kd” value by setting is: under setting [3], 131 nM; under setting [4], 137 nM.
For “GUAAAUCAUGUAGGAUAUGCAUGGCGAAGCUACGCAGAAGGACAUGAGGAUCACCCAUGUCUCUCCGUCUGCAUACAGACGGAG”, the “apparent Kd” value under setting [3] amounted to 26.9 nM and the “apparent Kd” value under setting [4] was 230 nM.
Take “ACGUUUAAUACAGGAUAUGUUCUUAUACUAUAGAUUGGUUAUUACUUAAUUACAGAAGGGUAGAACAUGAGGAUCACCCAUGUA”: the “apparent Kd” value runs as follows: under setting [1], 507 nM; under setting [2], 261 nM.
For the sequence “CCUUGACAUGAGGAUCACCCAUGUGAGGAUAUGAUGCGAUCGUCGAAAGACGAUAGCAUCAGAAGGCACAUAUG”, the “apparent Kd” value was 23.4 nM under setting [3] and 95.7 nM under setting [4].
“CUUUUGUGAGGAUAUCAGUAGUAAAAAAAUAAAAUUACUUCUGAGAAGGCACAUGAGGAUCACCCAUGUUCCUC”: the “apparent Kd” value came out at 39.5 nM under setting [3] and 333 nM under setting [4].
Turning to “GAUUCACAUGAGGAUCACCCAUGUGAGGAUAUAGUGCAGGAGGCGGAUAUCCACCUCUCUAGAAGGCACACGGG”, the “apparent Kd” value reads like this: under setting [3], 21.8 nM; under setting [4], 24.1 nM.
With “CUCAAACAUGAGGAUCACCCAUGUGUUGUCAUGGGAGGAUAUCCCAGUUCGGUGACGUCGGGAGAAGGCCUAUGUC”, the “apparent Kd” value by setting is: under setting [1], 113 nM; under setting [2], 35.2 nM.
“UAUAUAAUAUUACACAUGAGGAUCACCCAUGUACAUGGGAUAGAGGAUAUACAAAUAUUAGUGGUGUAGAAGGUUAAUAUAUAU”: the “apparent Kd” value reads like this: under setting [3], 266 nM; under setting [4], 71 nM.
Take “UGUCGGAGCAGAGGAUAUUACAUGAGGAUCACCCAUGUAUGAACCAAUAGCUGGAAACAGCAAUGUAAGAAGGCUGGUCCGACA”: the “apparent Kd” value came out at 12.4 nM under setting [3] and 143 nM under setting [4].
